Data taken from paper PMC7413308 (ARKIVOC : free online journal of organic chemistry, 2018).
Entries after “also recorded” stand apart in the source; their conditions may differ. Like-named read-outs stand apart in the source and are kept apart here.

Assays:
[1] = In vitro liver microsomal stability; format: in vitro ADME, dog; settings: 4 μM compound, 37 °C, 30 minutes
[2] = system: rats; experiment: Prepulse inhibition; format: in vivo; settings: 30 mg/kg, IP, one hour before testing, PCP·HCl 1.5 mg/kg SC ten minutes prior to testing
Method in brief: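 Rats received the test compound at 30 mg/kg ip one hour before testing, then PCP·HCl (1.5 mg/kg, sc) ten minutes before testing to disrupt PPI. Startle to an auditory stimulus was measured with a non-startling auditory prepulse at 5, 10 and 15 decibels. Results were expressed as mean (+SEM) percent prepulse inhibition and compared with PCP-treated controls given 0 mg/kg drug.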

[3] = system: rhesus monkeys; settings: cited from earlier work
[4] = system: mice; experiment: 6 Hz electroshock seizure assay; format: in vivo
Method in brief: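 Mice received the test compound i.p. at 100 or 150 mg/kg, depending on the compound. At various time points after dosing, a 6 Hz electroshock lasting 3 seconds was delivered through a corneal electrode. Each animal was then observed for convulsions and scored as protected or not.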

[5] = In vitro microsomal stability of analogs; format: in vitro ADME, mouse
[6] = system: HEK293 (kidney) cell line; experiment: In vitro cytotoxicity, cell viability; format: cell-based; settings: 48 h incubation, Cell-Titer Glo cell viability
[7] = In vitro liver microsomal stability; format: in vitro ADME, mouse; settings: 4 μM compound, 37 °C, 30 minutes
[8] = In vitro liver microsomal stability; format: in vitro ADME, human; settings: 4 μM compound, 37 °C, 30 minutes
[9] = system: mice; experiment: Rotarod assay, i.p. dosing; format: in vivo; settings: 100 mg/kg i.p., 30 minutes prior to testing, 6 rpm, n=8
Method in brief: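 Mice (n=8) were given the test compound at 100 mg/kg ip 30 minutes before being placed on a rod rotating at 6 rpm for a 1-minute trial. Any mouse that fell 3 times during the trial was scored as toxic (ataxic or sedated).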

[10] = poly (I:C) animal model of schizophrenia; cited from earlier work
[11] = system: HEPG2 (liver) cell line; experiment: In vitro cytotoxicity, cell viability; format: cell-based; settings: 48 h incubation, Cell-Titer Glo cell viability
[12] = system: rats; settings: cited from earlier work
[13] = In vitro liver microsomal stability; format: in vitro ADME, rat; settings: 4 μM compound, 37 °C, 30 minutes
[14] = system: mice, rats and primates; settings: cited from earlier work
[15] = In vitro microsomal stability of analogs; format: in vitro ADME, human
[16] = MAM model of schizophrenia; cited from earlier work
[17] = system: mice; settings: cited from earlier work
[18] = cited from earlier work
[19] = system: mice; experiment: Sensorimotor coordination on rotating rod after oral gavage; format: in vivo; settings: oral gavage 40 mg/kg, rotating rod max 3 minutes, three time-points
[20] = cited from earlier work; remark: listed apart in the source
[21] = footnote d: assessed at 1-hour incubation time
[22] = footnote b: compound not detected after 20 minutes

SMILES | Liver microsomal stability (%-remaining) DLM [1] [%] | Reversal of PCP-induced PPI deficit [2] | Anxiolytic effect [3] | HEK293 LD50 [6] [µM] | Liver microsomal stability (%-remaining) MLM [7] [%] | Liver microsomal stability (%-remaining) HLM [8] [%] | Ataxia in rotarod assay [9] | HEPG2 LD50 [11] [µM] | Anxiolytic effect [12] | Liver microsomal stability (%-remaining) RLM [13] [%] | other results
C#Cc1ccc2c(c1)C(c1ccccc1F)=N[C@@H](C)c1c(C(=O)OCC)ncn1-2 [compound 2] | 90.7 | reversed PCP-induced prepulse inhibition (PPI) of acoustic startle; also recorded: significantly reversed the PPI deficit; also recorded: reversed the PPI deficits induced by PCP | exerted anxiolytic effects | 28.0 ± 4.1 | 66.5 | 3 | neither 1 nor 2 produced significant ataxia | 73.5 ± 14.4 | exerted anxiolytic effects | 6.0 | Protection from 6 Hz electroshock-induced seizures ([4]; i.p. 100 mg/kg, time points 1/4, 1/2, 1, 2, and 4 hours, 100 mg/kg): able to protect some subjects; Microsomal stability (MLM) % remaining [5, 21]: 78.0 ± 0.2^d %; Microsomal stability (MLM) Half-life [5, 21]: 155 ± 9^d min; Liver microsomal stability (%-remaining) HLM ([8]; listed as SH-053-2'F-S-CH3 (2)): 2.3%; Effect on amphetamine-induced hyperactivity [10]: successfully mitigated the amphetamine-induced hyperactivity; Toxicity in pharmacological assays [14]: not toxic; Microsomal stability (HLM) % remaining [15, 22]: < 5.0^b %; Microsomal stability (HLM) Half-life [15, 22]: < 5^b min
C#Cc1ccc2c(c1)C(c1ccccc1F)=N[C@H](C)c1c(C(=O)OCC)ncn1-2 [compound 1] | 90.3 | failed to reach a significant effect; also recorded: not 1 reversed the PPI deficits | only a minimal anxiolytic effect | – | 59.1 | 100 | neither 1 nor 2 produced significant ataxia | – | only a minimal anxiolytic effect | 5.4 | Effect on amphetamine-induced hyperactivity of the dopamine system [16]: successfully alleviate the hyperactivity of the dopamine system induced by amphetamine; Protection from 6 Hz electroshock-induced seizures ([4]; i.p. 150 mg/kg, various time points, 150 mg/kg): not effective at any time; also recorded: not able to protect mice from electroshock-induced seizures; Liver microsomal stability (%-remaining) HLM ([8]; listed as SH-053-2'F-R-CH3 (1)): 100.0%; Anxiolytic and antidepressant effects after UCMS ([17]; female mice): exhibited anxiolytic and antidepressant effects; Anxiolytic and antidepressant effects after UCMS ([17]; male mice): very weak or none at all
C#Cc1ccc2c(c1)C(c1ccccc1F)=N[C@@H](C)c1c(C(=O)N(C)C)ncn1-2 [8f, (S)-8-Ethynyl-6-(2-fluorophenyl)-N,N,4-trimethyl-4H-benzo[f]imidazo[1,5-a][1,4]diazepine-3-carboxamide] | – | – | – | >400 | – | – | – | >400 | – | – | Activity in procognitive assay [18]: procognitive (A++ and C++); half-life ([5]; mouse, liver microsomes): 24 ± 2 min; remaining at 1 h ([5]; mouse, liver microsomes, Microsomal stability (MLM) % remaining, footnote d: assessed at 1-hour incubation time): 19 ± 0.9%; Effect on sensorimotor coordination (motor impairment, sedation/ataxia) [19]: only minor impairment; Activity in antidepressant assay (forced swim test) [20]: active; half-life ([15]; human, liver microsomes): 59 ± 5 min; remaining at 1 h ([15]; human, liver microsomes, Microsomal stability (HLM) % remaining, footnote d: assessed at 1-hour incubation time): 41 ± 0.9%
